High-throughput results from PubChem.
Runt-SMMHC FRET = inhibitors of RUNX1 Runt–CBFb-SMMHC binding, primary screen, biochemical, FRET, Cerulean-Runt, Venus-CBFb-SMMHC, uHTS | Runt-related transcription factor 1 (Homo sapiens) + Core-binding factor subunit beta … | Cerulean-Runt/Venus-CBFb-SMMHC FRET ratio 530/480, 1 h | inhibition, % at 20 µM | 220,000 tested, 0.74% active;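 active means mean inhibition across duplicate retests at 20 µM reaching about 50%, limit read from the data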;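 further: 0% = DMSO wells and 100% = wells with excess untagged CBFb-SMMHC; inhibitors lower the FRET ratio by blocking Runt binding to CBFb-SMMHC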
Hck Nef HTS = inhibitors of Nef-activated human Hck kinase, primary screen, biochemical, Z-Lyte FRET, 384-well, Hck-YEEI; Tyrosine-protein kinase HCK (Homo sapiens), P08631; Recombinant Hck-YEEI plus Nef, Z-Lyte FRET kinase assay; inhibition, % at 20 µM; 220,000 tested, 0.68% active; AID 463187, 2010;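 active means Hck-Nef kinase inhibition above about 50%, limit read from the data; inactive means inhibition below that limit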;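 further: 0% = DMSO with Hck plus Nef and 100% = Hck alone without Nef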
Target sequence (P08631 whole entry, looked up): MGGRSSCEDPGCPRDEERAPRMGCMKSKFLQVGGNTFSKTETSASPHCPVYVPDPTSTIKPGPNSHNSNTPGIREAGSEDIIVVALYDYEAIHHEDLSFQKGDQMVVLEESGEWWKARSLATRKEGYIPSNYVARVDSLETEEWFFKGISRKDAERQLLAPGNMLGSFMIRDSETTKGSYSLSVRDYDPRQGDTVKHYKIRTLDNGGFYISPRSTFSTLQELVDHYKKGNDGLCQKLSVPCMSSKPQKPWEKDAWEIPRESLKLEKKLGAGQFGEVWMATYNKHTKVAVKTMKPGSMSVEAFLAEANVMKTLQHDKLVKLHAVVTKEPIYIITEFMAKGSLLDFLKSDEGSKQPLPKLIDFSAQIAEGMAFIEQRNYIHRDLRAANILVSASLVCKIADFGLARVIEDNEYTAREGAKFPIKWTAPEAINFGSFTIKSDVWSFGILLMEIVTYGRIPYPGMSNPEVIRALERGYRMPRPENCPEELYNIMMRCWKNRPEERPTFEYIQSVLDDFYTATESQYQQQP
Runt-CBFb FRET = inhibitors of RUNX1 Runt–CBFb binding, primary screen, biochemical, FRET, Cerulean-Runt, Venus-CBFb, uHTS; Runt-related transcription factor 1 (Homo sapiens) + Core-binding factor subunit beta …; Cerulean-Runt/Venus-CBFb FRET ratio 530/480, 1 h; inhibition, % at 20 µM; 220,000 tested, 0.46% active; AID 1496, 2009;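 active means inhibition over about 50% at 20 µM in the single-dose screen, limit read from the data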;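 further: 0% = DMSO wells and 100% = excess unlabeled CBFb competitor control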
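Schedule: protein complex preformed 1 h, compound exposure 1 h, room temperature, dark; test system: Cerulean-labeled Runt domain protein; amount: 100 nM per protein; buffer or medium: Tris 50 mM pH 7.5, KCl, K2SO4, 0.01% BSA; read-out: loss of energy transfer signal; detection: FRET fluorescence; controls: 5 µM unlabeled CBFb as full-inhibition high control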
RanGTP-Impb inh = inhibitors of RanGTP-importin-beta interaction, primary screen, biochemical, FRET, CFP-Ran, YFP-importin-beta, homogeneous. inhibition, % (concentration not given with the values). Ran GTPase (GTP-bound) - importin-beta complex. 300,000 tested, 1.1% active. cell-free CFP-Ran/YFP-importin-beta FRET ratio. AID 2216, 2009;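 active means more than half of the replicate wells show a fall in the fluorescence ratio signal beyond about 16%, limit read from the data, passing the limit was not always enough; inconclusive means exactly half of the replicate wells pass the set limit; inactive means fewer than half of replicates pass the limit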;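 further: 0% = DMSO wells and 100% = Ran loaded with GDP instead of GTP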
Runt-CBFb TRFRET = inhibitors of RUNX1 Runt–CBFb binding, biochemical, TR-FRET; shares compounds with Runt-CBFb FRET; TR-FRET RUNX1 Runt domain-CBFb binding; inhibition, % at 20 µM; 480 tested, 20% active; AID 1502, 2009; in the data active means inhibition above about 40%
* hit, by the source's call; u = inconclusive; x = not tested or not shown. In the library only some 1.7% were active in any assay of this set; here they are far more common.

SMILES	Runt-SMMHC FRET	Hck Nef HTS	Runt-CBFb FRET	RanGTP-Impb inh	Runt-CBFb TRFRET
O=CN/C=C/c1cc(O)ccc1O	58.7*	-141.4	64.6*	x	-1.6
O=c1cc(O)c2ccc(O)cc2o1	-4.4	6.4	-1.1	-0.4	x
Cc1ccc(-n2c(C)cc3c2CC(C)(C)CC3=O)cc1C	2.4	7.2	2.2	-0.3	x
COc1ccc2cc3cc(C(=O)Nc4cc(OC)c(OC)c(OC)c4)oc3nc2c1	-31.1	1.2	-12.9	u	x
Cc1ccc(C(=O)c2sc3nsc(C)c3c2N)cc1	28.1	0.4	50.0*	12.3	44.5*
Cc1cc(C)c(NC(=S)NCC2CCN(C(C)c3ccccc3)C2)c(C)c1 (centres undefined)	44.7	-54.2	54.1*	4.8	35.9
CCN1CCS/C1=C\C=C\C1=[N+](CC)CCS1	x	-71.9	128.1*	6.4	x
COC(=O)Cc1cc(=O)n2[nH]c(C)nc2n1	3.1	-10.3	-0.7	17.6*	x
Cc1c(C(=O)NC2=NCCS2)oc2ccccc12	-1.9	-1.0	-0.7	-0.3	x
CCN(CC)CCCN1C(=O)C(=O)/C(=C(/O)c2ccc(Cl)cc2)C1c1ccccn1 (centres undefined)	-3.2	x	0.4	0.9	x
NC(=O)c1nsc(C(=O)N(Cc2ccc(F)cc2)C(C(=O)NC2CCCC2)c2ccco2)c1N (centres undefined)	x	x	x	4.7	x
O=C(CCCOc1ccc(Br)cc1)NNC(=O)c1ccncc1	x	x	x	0.4	x
COc1ccc(C(=O)c2c(N)sc3c2CCN(C)C3)cc1	x	x	x	10.4	x
CCOC(=O)N1CCc2c(sc3ncn(C)c(=O)c23)C1	0.9	2.8	1.9	2.2	x
CCOC(=O)c1c(NC(C)=O)sc2c1CCC(C=O)=C2Sc1ccccc1	32.5	-1.9	53.4*	0.6	-19.4
Cc1cccc(NC(=S)N/N=C/c2ccc(Cl)c([N+](=O)[O-])c2)c1	-24.7	0.0	-0.2	44.1*	x
COc1cc(C)c(NC(=O)C(=S)NCCc2ccccc2)cc1C	34.3	29.2	51.4*	-1.8	15.3
CN(/N=C/c1cc(Cl)cc(Cl)c1O)C(=S)NC(C)(C)C	90.1*	-92.3	35.7	4.5	x
CCCn1cnnc1CNC(=O)C1CCC(=O)N(CCc2ccc(OC)cc2)C1 (centres undefined)	x	x	x	-0.3	x
COc1ccc([N+](=O)[O-])cc1NC(=O)CSc1nc(C)cc(C)n1	45.8	1.6	57.3*	-1.7	16.1
CCCc1cc(=O)oc2cc(C)c(CN3CCCC3)c(O)c12	-18.8	2.0	-4.5	2.9	x
CCN(CC)C(=O)CNC(=S)N(CCCN1CCOCC1)Cc1cccs1	1.2	2.9	2.8	2.5	x
COc1ccc(NC(=O)CSc2nc3ccccc3nc2N2CCCC2)cc1Cl	x	x	x	2.6	x
O=C1NCCCC2c3c(cc(Br)c(O)c3Br)OC12N1CCCCC1 (centres undefined)	47.4	3.2	50.1*	2.6	62.8*
COC(=O)CC1C(=O)NC2CCCCC2N1C(=O)CCl (centres undefined)	-5.9	3.9	51.3*	4.3	34.8
SMILES	Runt-SMMHC FRET	Hck Nef HTS	Runt-CBFb FRET	RanGTP-Impb inh	Runt-CBFb TRFRET
Cc1ccccc1C(=O)N1CCN(c2ccc(NC(=O)c3ccc4c(c3)OCCO4)cc2)CC1	x	x	x	-1.6	x
COC(=O)Cc1cc(=O)n2[nH]c(SC)nc2n1	-1.3	-1.3	0.4	u	x
CCOCCCNC(=O)/C(C#N)=C/c1ccccc1F	-1.1	-0.3	0.6	-2.0	x
Cc1onc(-c2ccccc2)c1C(=O)NC(=S)Nc1sc2c(c1C#N)CCCC2	37.0	-2.9	50.8*	0.2	10.1
CC1CC/C(=N/Nc2ccccc2)C(=O)N1 (centres undefined)	0.7	-1.0	50.8*	-3.3	14.2
COc1ccc(C2OC(=O)CC2C(=O)NCc2ccccc2Cl)cc1OC (centres undefined)	1.1	12.0	1.9	-0.3	x
CN1c2ccsc2C(O)=C(C(=S)Nc2ccc(F)c(Cl)c2)S1(=O)=O	x	3.6	85.2*	124.0*	-13.9
CCOC(=O)c1cnc(-n2nc(C)cc2C)nc1Nc1ccc2c(c1)OCO2	-1.5	x	72.8*	x	-8.0
Cc1cc(C)c(S(=O)(=O)N2CCCC(C(=O)NCc3cccnc3)C2)c(C)c1 (centres undefined)	x	x	x	-3.2	x
Cn1ccnc1Sc1nc2ccccc2nc1NS(=O)(=O)c1ccccc1	73.0*	-2.5	60.9*	u	54.5*
COc1cc(OC)cc(C(=O)c2c(C)c(C#N)c3ccccn23)c1	x	x	x	-2.3	x
N#C/C(=C\c1ccco1)C(=O)Nc1cccc2ncccc12	29.0	10.5	61.0*	9.1	-7.4
COc1ccc2oc(C(=O)OCC(=O)NC3(C#N)CCCC3)c(C)c2c1	x	x	x	0.5	x
CCc1c(C)c(C#N)c2nc3ccccc3n2c1Nc1c(C)n(C)n(-c2ccccc2)c1=O	92.0*	8.0	56.3*	39.7*	24.3
Cc1ccc2c(c1)sc(C)[n+]2CCCS(=O)(=O)[O-]	50.3	30.9	57.9*	0.9	29.1
CC(=O)N(c1ccc(Cl)cc1)c1cn(C(C)=O)c2ccccc12	3.6	-5.5	-0.2	u	x
CSCCC(C)N1CCC(Oc2ccc(C(=O)N3CCCC3)cc2)CC1 (centres undefined)	x	x	x	7.8	x
O=C(Nc1nc2c(s1)CN(Cc1ccccc1)CC2)c1c(F)cccc1F	98.0*	18.7	49.9	-1.1	x
Cc1ccc(NC(=O)C(OC(=O)c2ccccc2Cl)c2ccccc2)cc1Cl (centres undefined)	0.1	-0.6	2.1	-4.4	x
Cc1cc(C(=O)N/N=C/c2c(CO)cnc(C)c2O)c2ccccc2n1	x	x	x	5.7	x
C/C(CC(=O)Nc1cccc(C(F)(F)F)c1)=N/NC(=O)C(=O)NCCO	1.5	-3.8	0.7	0.2	x
Nc1ncnc(Sc2ccccc2)c1[N+](=O)[O-]	3.3	0.4	1.8	-4.9	x
CC(C)N1CCc2c(sc(NC(=O)c3ccc([N+](=O)[O-])o3)c2C(N)=O)C1	x	x	x	9.6	x
O=C(Nc1nnc(Cc2ccccc2)s1)C1CCC1	x	x	x	-4.3	x
COc1ccc2nc3sc(C(=O)NCc4cccs4)c(N)c3cc2c1	22.3	5.2	11.5	-9.8	x
Fc1ccccc1C1CC(c2ccco2)=Nc2ccccc2S1 (centres undefined)	2.6	10.6	50.4*	2.2	22.0
COC(=O)C1=CN(C(C)c2ccccc2)C=C(C(=O)OC)C1c1cc(OC)c(OC)c(OC)c1 (centres undefined)	x	x	x	13.5	x
Cc1nc2ccccc2c(=O)n1/N=C/c1ccc([N+](=O)[O-])o1	86.2	-3.0	56.9*	0.7	3.3
